The source made the active and inactive calls. No cut-off for these calls is given here.
Assays:
[1] = system: K-562R; assay: Cytotoxicity against human K562R cells assessed as decrease in cell viability after 24 hrs by XTT assay; type: functional, cell-based
Outline: (§1)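 K562R (imatinib-resistant) or K562S cells seeded at 1×10^4/well in phenol red-free RPMI, left 24 h, then exposed 24 h to various concentrations. XTT reagent added, 2 h incubation, absorbance at 450 nm; IC50 reported. Mean ± SD, four experiments in triplicate.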

[2] = system: K562; assay: Cytotoxicity against imatinib-sensitive human K562 cells assessed as decrease in cell viability after 24 hrs by XTT assay; type: functional, cell-based; conditions: K562, 24 h; outline: as §1
[3] = molecular target: T1, Heme oxygenase 1 (Rattus norvegicus, UniProt P06762); assay: Inhibition of heme oxygenase 1 in Sprague-Dawley rat spleen microsomal fraction assessed as decrease in bilirubin formation using hemin as substrate after 60 mins by spectrophotometric method
T1 sequence (P06762 whole entry): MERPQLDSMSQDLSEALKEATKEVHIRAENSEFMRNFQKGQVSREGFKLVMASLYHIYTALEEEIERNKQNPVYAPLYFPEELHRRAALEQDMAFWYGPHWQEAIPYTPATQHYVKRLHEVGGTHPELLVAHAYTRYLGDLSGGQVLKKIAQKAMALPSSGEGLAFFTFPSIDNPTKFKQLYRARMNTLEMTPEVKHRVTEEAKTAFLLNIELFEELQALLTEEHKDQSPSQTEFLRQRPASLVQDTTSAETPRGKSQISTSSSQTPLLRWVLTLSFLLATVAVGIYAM

[4] = system: K-562R; assay: Induction of ROS production in human K562R cells at 10 uM by DCFH-DA dye based spectrofluorometric method; type: functional, cell-based
Outline: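 K562R cells (RPMI-1640, 10% FBS, 37 °C, 5% CO2) treated 24 h at 10 μM, then probed with DCFH-DA. DCF fluorescence read at excitation 488 nm, emission 525 nm, normalized to total protein (F.I./mg protein). Mean ± SD, four experiments in triplicate.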

[5] = molecular target: T2, Heme oxygenase 1 (Homo sapiens) (UniProt P09601); assay: Inhibition of heme oxygenase 1 in human K562R cell lysates assessed as decrease in bilirubin formation at 10 uM after 60 mins by spectrophotometric method
T2 sequence (whole entry): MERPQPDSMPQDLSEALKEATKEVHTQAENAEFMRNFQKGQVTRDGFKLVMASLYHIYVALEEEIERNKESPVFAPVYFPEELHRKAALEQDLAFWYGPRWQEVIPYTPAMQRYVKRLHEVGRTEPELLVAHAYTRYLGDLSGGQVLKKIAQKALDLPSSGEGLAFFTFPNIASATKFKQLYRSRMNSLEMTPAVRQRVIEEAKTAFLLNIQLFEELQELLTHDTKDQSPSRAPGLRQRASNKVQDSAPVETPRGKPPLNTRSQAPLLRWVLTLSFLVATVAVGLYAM
Outline: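 Intact K562R cells treated 24 h at 10 μM, then lysate (1 mg/mL) assayed. Mix: 20 mM Tris-HCl pH 7.4, liver biliverdin reductase 0.5–2 mg/mL, 1 mM NADPH, G6P/G6PDH, 25 μM hemin. 60 min at 37 °C in the dark, chloroform extraction, bilirubin by OD 464–530 nm. Mean ± SD, four experiments in triplicate.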

[6] = molecular target: T2, Heme oxygenase 1 (Homo sapiens); assay: Inhibition of heme oxygenase 1 in human K562R cells assessed as decrease in HO-1 mRNA levels at 10 uM by qRT-PCR method; type: cell-based
Outline: (§2)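 K562R cells treated 24 h at 10 μM, rinsed in cold PBS and lysed in Trizol. HO-1 and HO-2 mRNA measured by real-time PCR alongside GAPDH. Mean ± SD, four experiments in triplicate.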

[7] = system: K-562R; assay: Induction of apoptosis in human K562R cells assessed as late apoptotic cells at 10 uM by Annexin V staining-based flow cytometry (reference value: 9.49%); type: functional
[8] = system: K-562R; assay: Induction of apoptosis in human K562R cells assessed as early apoptotic cells at 10 uM by Annexin V staining-based flow cytometry (reference value: 8.51%); type: functional
[9] = system: K-562R; assay: Induction of apoptosis in human K562R cells assessed as viable cells at 10 uM by Annexin V staining-based flow cytometry (reference value: 81.13%); type: functional; conditions: read-out: Activity
[10] = system: K-562R; assay: Induction of apoptosis in human K562R cells assessed as necrotic cells at 10 uM by Annexin V staining-based flow cytometry (reference value: 0.87%); type: functional
[11] = molecular target: Bcr/Abl fusion protein (Homo sapiens) (UniProt P00519+P11274); assay: Inhibition of BCR-ABL in human K562R cells assessed as decrease in CrKL phosphorylation at 10 uM by immuno blot analysis; type: cell-based
Chain of Bcr/Abl fusion protein (Homo sapiens) (P00519 whole entry, looked up, the tested form may be a part): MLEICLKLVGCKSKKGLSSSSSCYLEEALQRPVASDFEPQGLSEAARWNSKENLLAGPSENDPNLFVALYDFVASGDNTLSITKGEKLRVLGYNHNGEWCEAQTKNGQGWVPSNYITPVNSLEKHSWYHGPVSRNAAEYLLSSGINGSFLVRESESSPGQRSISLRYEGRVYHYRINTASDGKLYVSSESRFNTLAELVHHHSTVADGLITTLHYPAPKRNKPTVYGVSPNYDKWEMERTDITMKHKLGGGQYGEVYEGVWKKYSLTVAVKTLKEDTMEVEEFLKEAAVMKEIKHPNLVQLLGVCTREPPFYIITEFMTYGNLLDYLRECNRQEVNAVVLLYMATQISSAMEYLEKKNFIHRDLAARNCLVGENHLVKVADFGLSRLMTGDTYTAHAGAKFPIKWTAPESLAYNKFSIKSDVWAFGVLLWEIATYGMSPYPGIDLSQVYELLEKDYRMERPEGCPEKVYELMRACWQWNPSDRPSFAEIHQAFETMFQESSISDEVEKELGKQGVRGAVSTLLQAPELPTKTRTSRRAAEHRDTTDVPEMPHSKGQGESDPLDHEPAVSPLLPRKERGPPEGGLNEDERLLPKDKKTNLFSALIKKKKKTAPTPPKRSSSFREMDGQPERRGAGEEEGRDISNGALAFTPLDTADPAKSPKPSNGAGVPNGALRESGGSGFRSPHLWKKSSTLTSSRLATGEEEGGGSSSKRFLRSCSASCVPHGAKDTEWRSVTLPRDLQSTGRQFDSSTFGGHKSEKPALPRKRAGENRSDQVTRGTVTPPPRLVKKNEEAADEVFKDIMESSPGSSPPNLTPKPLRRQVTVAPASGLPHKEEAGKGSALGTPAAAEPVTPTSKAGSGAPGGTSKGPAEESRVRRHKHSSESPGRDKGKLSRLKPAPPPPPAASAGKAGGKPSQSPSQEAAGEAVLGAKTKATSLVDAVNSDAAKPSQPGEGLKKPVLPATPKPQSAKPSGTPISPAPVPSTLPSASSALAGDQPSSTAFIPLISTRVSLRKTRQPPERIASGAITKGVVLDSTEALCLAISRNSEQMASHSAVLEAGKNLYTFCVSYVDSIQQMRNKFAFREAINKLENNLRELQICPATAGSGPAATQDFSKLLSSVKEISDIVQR
Chain of Bcr/Abl fusion protein (Homo sapiens) (P11274 whole entry, looked up, the tested form may be a part): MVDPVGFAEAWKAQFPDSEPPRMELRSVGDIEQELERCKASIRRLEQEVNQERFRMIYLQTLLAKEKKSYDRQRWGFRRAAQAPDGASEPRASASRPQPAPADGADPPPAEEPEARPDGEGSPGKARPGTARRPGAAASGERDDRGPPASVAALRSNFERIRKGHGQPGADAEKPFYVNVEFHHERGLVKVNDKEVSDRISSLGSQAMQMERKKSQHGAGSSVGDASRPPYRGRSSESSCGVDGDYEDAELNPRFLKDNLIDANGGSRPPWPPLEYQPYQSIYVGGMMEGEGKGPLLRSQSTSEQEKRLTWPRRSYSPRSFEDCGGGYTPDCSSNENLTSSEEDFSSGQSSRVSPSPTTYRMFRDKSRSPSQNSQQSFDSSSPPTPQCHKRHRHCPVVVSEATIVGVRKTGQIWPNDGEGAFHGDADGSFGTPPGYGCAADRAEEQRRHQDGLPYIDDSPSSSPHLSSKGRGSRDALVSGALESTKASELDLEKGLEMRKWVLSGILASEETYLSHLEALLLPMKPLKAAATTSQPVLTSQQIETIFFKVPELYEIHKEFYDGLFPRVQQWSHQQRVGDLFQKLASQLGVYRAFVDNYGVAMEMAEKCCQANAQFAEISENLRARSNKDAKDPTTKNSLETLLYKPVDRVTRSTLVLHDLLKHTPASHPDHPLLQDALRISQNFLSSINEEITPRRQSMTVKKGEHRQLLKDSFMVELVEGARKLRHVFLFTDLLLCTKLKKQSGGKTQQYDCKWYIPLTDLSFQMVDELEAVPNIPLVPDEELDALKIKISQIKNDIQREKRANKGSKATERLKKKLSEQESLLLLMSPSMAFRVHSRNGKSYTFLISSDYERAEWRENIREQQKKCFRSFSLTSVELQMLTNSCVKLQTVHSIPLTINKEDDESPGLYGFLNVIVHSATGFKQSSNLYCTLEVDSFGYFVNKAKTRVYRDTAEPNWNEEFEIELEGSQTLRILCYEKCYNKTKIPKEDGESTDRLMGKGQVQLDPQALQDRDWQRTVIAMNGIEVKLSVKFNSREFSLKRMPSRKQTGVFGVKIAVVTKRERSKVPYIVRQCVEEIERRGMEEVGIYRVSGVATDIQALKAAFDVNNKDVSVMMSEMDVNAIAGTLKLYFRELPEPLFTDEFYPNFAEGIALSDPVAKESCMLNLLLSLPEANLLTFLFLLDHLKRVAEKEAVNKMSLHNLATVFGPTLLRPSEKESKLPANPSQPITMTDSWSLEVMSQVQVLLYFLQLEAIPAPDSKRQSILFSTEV
Outline: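 K562R cells treated 24 h at 10 μM and lysed. 20 μg protein separated on SDS-PAGE, transferred to nitrocellulose and probed with anti-CrkL and anti-pCrkL (1:1,000), then infrared-dye secondary antibody. Densitometry gives pCrkL/CrkL ratio as fold of untreated control. Four experiments in triplicate.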

[12] = system: Lymphocyte; assay: Cytotoxicity against human lymphocytes assessed as decrease in cell viability at 10 uM after 24 hrs by XTT assay; type: cell-based
Outline: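 Lymphocytes from healthy volunteers isolated on Ficoll–Paque, grown in RPMI-1640 with 10% FBS and 1% penicillin/streptomycin at 37 °C, 5% CO2, and treated 24 h at 10 μM.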

[13] = system: K-562R; assay: Effect on heme oxygenase 2 mRNA levels in human K562R cells at 10 uM by qRT-PCR method; type: functional, cell-based; outline: as §2

Row | IC50 [3] [µM] | inhibition [5] | inhibition [11] | SMILES | IC50 [1] [µM] | IC50 [2] [µM] | Activity [4] | inhibition [6] | Activity [7] [%] | Activity [8] [%] | viability at 10 µM [9] [%] | Activity [10] [%] | Activity [12] | Activity [13]
1 | 28 |  |  | Cc1ccc(NC(=O)c2ccccc2OCCCCn2ccnc2)cc1Nc1nccc(-c2cccnc2)n1 | 83.4 | 47.5 |  |  |  |  |  |  |  | 
2 | 61.6 |  |  | COc1ccc(C(=O)Nc2ccc(C)c(Nc3nccc(-c4cccnc4)n3)c2)c(OCCCCn2ccnc2)c1 | 46.6 | 58.9 |  |  |  |  |  |  |  | 
3 | 15.1 |  |  | Cc1ccc(NC(=O)c2ccc(I)cc2OCCCCn2ccnc2)cc1Nc1nccc(-c2cccnc2)n1 | 51.8 | 57.4 |  |  |  |  |  |  |  | 
4 |  | Active |  | Brc1cccc(OCCCCn2ccnc2)c1 | 81.7 | 68.3 | Active |  |  |  |  |  |  | 
5 | > 100 |  |  | Cc1ccc(N)cc1Nc1nccc(-c2cccnc2)n1 |  |  |  |  |  |  |  |  |  | 
6 | 38.5 |  |  | Cc1ccc(NC(=O)c2cccc(OCCCCn3ccnc3)c2)cc1Nc1nccc(-c2cccnc2)n1 | 63.4 | 74.6 |  |  |  |  |  |  |  | 
7 | 66.2 |  |  | Cc1ccc(NC(=O)c2ccc(OCCCCn3ccnc3)cc2)cc1Nc1nccc(-c2cccnc2)n1 | 99.4 | 49.9 |  |  |  |  |  |  |  | 
8 | 0.92 |  | Active | Cc1ccc(NC(=O)c2ccc(OCCCCn3ccnc3)c(Br)c2)cc1Nc1nccc(-c2cccnc2)n1 | 31.8 | 12 |  |  | 13.15 | 2.3 | 83.8 | 0.65 | Non-Toxic | 
9 | 4.03 |  | Active | Cc1ccc(NC(=O)c2ccc([N+](=O)[O-])c(OCCCCn3ccnc3)c2)cc1Nc1nccc(-c2cccnc2)n1 | 47.6 | 25 |  |  | 14.2 | 2.15 | 82.4 | 1.25 | Non-Toxic | 
10 | 0.95 |  |  | Cc1ccc(OCCCCn2ccnc2)c(C(=O)Nc2ccc(C)c(Nc3nccc(-c4cccnc4)n3)c2)c1 | 48.6 | 59.5 |  |  |  |  |  |  |  | 
11 | 0.95 |  | Active | Cc1ccc(NC(=O)c2ccc(Br)cc2OCCCCn2ccnc2)cc1Nc1nccc(-c2cccnc2)n1 | 44.6 | 66.1 |  |  |  |  |  |  |  | 
12 | 74.9 |  | Active | Cc1ccc(NC(=O)c2ccc(OCCCCn3ccnc3)c(I)c2)cc1Nc1nccc(-c2cccnc2)n1 | 52.4 | 32.5 |  |  |  |  |  |  |  | 
13 | 38.9 |  |  | Cc1ccc(NC(=O)c2cc(I)ccc2OCCCCn2ccnc2)cc1Nc1nccc(-c2cccnc2)n1 | 81.7 | 66.5 |  |  |  |  |  |  |  | 
14 | 15.1 | Active | Active | COc1ccc(C(=O)Nc2ccc(C)c(Nc3nccc(-c4cccnc4)n3)c2)cc1OCCCCn1ccnc1 | 18.7 | 10.1 | Active |  | 39.5 | 5.4 | 51.3 | 3.85 | Non-Toxic | inactive
15 | 56.6 |  | Active | COc1cc(C(=O)Nc2ccc(C)c(Nc3nccc(-c4cccnc4)n3)c2)ccc1OCCCCn1ccnc1 | 27.1 | 29.5 |  |  | 32.3 | 4.4 | 60.4 | 2.9 | Non-Toxic | 
16 |  | Active |  | Ic1ccc(OCCCCn2ccnc2)cc1 | 84.4 | 69.1 | Active |  |  |  |  |  |  | 
17 | 28.6 | Active | Active | Cc1ccc(NC(=O)c2cc(Br)cc(OCCCCn3ccnc3)c2)cc1Nc1nccc(-c2cccnc2)n1 | 19.1 | 6.5 | Active |  | 47.6 | 1.55 | 41.2 | 9.65 | Non-Toxic | inactive

Row | SMILES | IC50 [3] [µM] | inhibition [5] | inhibition [11] | IC50 [1] [µM] | IC50 [2] [µM] | Activity [4] | inhibition [6] | Activity [7] [%] | Activity [8] [%] | viability at 10 µM [9] [%] | Activity [10] [%] | Activity [12] | Activity [13]
18 | Cc1ccc(NC(=O)c2ccc(CN3CCN(C)CC3)cc2)cc1Nc1nccc(-c2cccnc2)n1 [IMATINIB] | > 100 | Active |  | 98.8 | 1 | inactive | inactive | 3.6 | 6.25 | 89.4 | 0.79 |  | 
